Our source for the Drug metabolism, Stability and IC50 values is ChEMBL document CHEMBL4024749, “Discovery of 3,5-Diphenyl-4-methyl-1,3-oxazolidin-2-ones as Novel, Potent, and Orally Available Δ-5 Desaturase (D5D) Inhibitors” (J Med Chem, 2017).

For data set [1], the system named is Liver. The experiment in a line: Drug metabolism in mouse liver assessed as 5-(4-fluorophenyl)-4-hydroxy-3-(3-methoxyphenyl)oxazolidin-2-one formation at 488 mg/kg/day, po by LC-MS/MS analysis. The note with it: in vivo. Type of data set: ADME, organism-based. In short, it runs like this:
(§1)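 Mice given compound orally as dietary admixture at 488 mg kg−1 day−1; liver concentrations of parent and metabolites determined by LC/MS/MS, metabolites quantified assuming extinction coefficient equal to parent.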

Data set [2] in a line: Drug metabolism in mouse hepatocytes assessed as 3-(5-(4-fluorophenyl)-4-hydroxy-2-oxooxazolidin-3-yl)phenyl hydrogen sulfate formation by LC-MS/MS analysis. Type of data set: ADME, cell-based, Hepatocyte. A digest of the protocol:
(§2)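 Human or mouse hepatocytes incubated with compound; metabolites identified by LC/MS/MS and formation ratio (%) calculated as metabolite UV peak area after incubation over parent peak area before incubation × 100, assuming equal extinction coefficients.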

The subject of data set [3] is Liver. The data set can be described thus: Drug metabolism in mouse liver assessed as 3-(5-(4-fluorophenyl)-2-oxooxazolidin-3-yl)phenyl hydrogen sulfate formation at 488 mg/kg/day, po by LC-MS/MS analysis. In kind it is ADME, organism-based. To be noted: in vivo. In short, it runs like this:
as §1

Data set [4] can be described thus: Drug metabolism in human hepatocytes assessed as 5-(4-fluorophenyl)-4-hydroxy-3-(3-methoxyphenyl)oxazolidin-2-one formation by LC-MS/MS analysis. Type of data set: ADME, cell-based, Hepatocyte. In short, it runs like this:
as §2

Data set [5] can be described thus: Drug stability in mouse hepatocytes by LC-MS/MS analysis. Type of data set: ADME, cell-based, Hepatocyte.
Data set [6] has as its target Acyl-CoA (8-3)-desaturase (Homo sapiens, UniProt O60427). The experiment in a line: Inhibition of D5D in human HepG2 cells assessed as [14C]AA formation from [14C]DGLA preincubated for 30 mins followed by [14C]eicosatrienoic acid addition measured after 3 hrs by TLC analysis. Type of data set: cell-based. In short, it runs like this: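 HepG2 plated at 1 × 10^5 cells/well, cultured overnight in DMEM/10% FBS, PBS-washed, then preincubated 30 min at 37 °C with compound in DMEM with penicillin/streptomycin and 0.3% BSA. 0.1 μCi [14C]eicosatrienoic acid added and cells incubated 3 h at 37 °C; lipids saponified overnight at 55 °C with NaOH, acidified, extracted with chloroform/MeOH, separated by TLC.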

A short description of data set [7]: Drug stability in human hepatocytes by LC-MS/MS analysis. Type of data set: ADME, cell-based, Hepatocyte.
The subject of data set [8] is Liver. The experiment in a line: Drug metabolism in mouse liver assessed as 5-(4-fluorophenyl)-3-(3-hydroxyphenyl)oxazolidin-2-one formation at 488 mg/kg/day, po by LC-MS/MS analysis. Type of data set: ADME, organism-based. The note with it: in vivo. A digest of the protocol:
as §1

The subject of data set [9] is Liver. The experiment in a line: Drug metabolism in mouse liver assessed as 3-(5-(4-fluorophenyl)-4-hydroxy-2-oxooxazolidin-3-yl)phenyl hydrogen sulfate formation at 488 mg/kg/day, po by LC-MS/MS analysis. The note with it: in vivo. In kind it is ADME, organism-based. A digest of the protocol: as §1
The test system of data set [10] is Liver. The data set can be described thus: Drug metabolism in mouse liver assessed as (2S,3S,4S,5R,6S)-6-(5-(4-fluorophenyl)-3-(3-methoxyphenyl)-2-oxooxazolidin-4-yloxy)-3,4,5-trihydroxytetrahydro-2H-pyran-2-carboxylic acid formation at 488 mg/kg/day, po by LC-MS/MS analysis. The note with it: in vivo. In kind it is ADME, organism-based. A digest of the protocol: as §1

A short description of data set [11]: Drug metabolism in human hepatocytes assessed as 3-(5-(4-fluorophenyl)-4-hydroxy-2-oxooxazolidin-3-yl)phenyl hydrogen sulfate formation by LC-MS/MS analysis. In kind it is ADME, cell-based, Hepatocyte. A digest of the protocol:
as §2

In data set [12] the target is Acyl-CoA (8-3)-desaturase (Rattus norvegicus, UniProt Q920R3). The experiment in a line: Displacement of [3H]T-3364366 from D5D in rat liver microsomal membrane preincubated for 15 mins followed by radioligand addition measured after 150 mins by TopCount microscintillation counting assay. In kind it is cell membranes. In short, it runs like this:
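Rat liver microsome fraction (30 μg/well) preincubated 15 min with test compound at room temperature in 10 mM Tris-HCl pH 7.5, 100 mM KCl, 10 mM NaF buffer, 200 μL/well; bound ligand trapped on GF/C filters, washed 5× with ice-cold buffer, counted by scintillation. Nonspecific binding with 10 μM unlabeled T-3364366; IC50 from three-parameter logistic fit.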
(In general: Loss of bound radioactivity is the signal in a displacement assay; it reports binding, not function.)

Data set [13] can be described thus: Drug metabolism in mouse hepatocytes assessed as 5-(4-fluorophenyl)-4-hydroxy-3-(3-methoxyphenyl)oxazolidin-2-one formation by LC-MS/MS analysis. Type of data set: ADME, cell-based, Hepatocyte. In short, it runs like this: as §2
Data set [14] deals with Liver. The experiment in a line: Drug metabolism in mouse liver assessed as (2S,3S,4S,5R,6S)-6-(3-(5-(4-fluorophenyl)-2-oxooxazolidin-3-yl)phenoxy)-3,4,5-trihydroxytetrahydro-2H-pyran-2-carboxylic acid formation at 488 mg/kg/day, po by LC-MS/MS analysis. In kind it is ADME, organism-based. To be noted: in vivo. A digest of the protocol:
as §1

The nature of data set [15]: Drug metabolism in mouse hepatocytes assessed as 5-(4-fluorophenyl)-3-(3-hydroxyphenyl)oxazolidin-2-one formation by LC-MS/MS analysis. In kind it is ADME, cell-based, Hepatocyte. In short, it runs like this: as §2

Chain of Acyl-CoA (8-3)-desaturase (Homo sapiens, UniProt O60427) (O60427 whole entry): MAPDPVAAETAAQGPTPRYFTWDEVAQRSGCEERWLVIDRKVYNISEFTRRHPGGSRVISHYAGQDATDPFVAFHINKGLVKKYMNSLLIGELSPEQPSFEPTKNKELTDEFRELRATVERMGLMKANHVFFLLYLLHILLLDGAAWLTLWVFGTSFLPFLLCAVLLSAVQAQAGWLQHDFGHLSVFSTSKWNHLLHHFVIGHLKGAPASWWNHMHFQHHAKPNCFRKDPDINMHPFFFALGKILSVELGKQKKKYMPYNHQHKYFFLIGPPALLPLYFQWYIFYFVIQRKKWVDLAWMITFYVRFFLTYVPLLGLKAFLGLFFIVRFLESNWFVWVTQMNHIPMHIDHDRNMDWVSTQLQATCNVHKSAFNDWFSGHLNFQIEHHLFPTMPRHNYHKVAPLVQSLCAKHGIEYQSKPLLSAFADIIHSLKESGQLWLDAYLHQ
Chain of Acyl-CoA (8-3)-desaturase (Rattus norvegicus, UniProt Q920R3) (Q920R3 whole entry): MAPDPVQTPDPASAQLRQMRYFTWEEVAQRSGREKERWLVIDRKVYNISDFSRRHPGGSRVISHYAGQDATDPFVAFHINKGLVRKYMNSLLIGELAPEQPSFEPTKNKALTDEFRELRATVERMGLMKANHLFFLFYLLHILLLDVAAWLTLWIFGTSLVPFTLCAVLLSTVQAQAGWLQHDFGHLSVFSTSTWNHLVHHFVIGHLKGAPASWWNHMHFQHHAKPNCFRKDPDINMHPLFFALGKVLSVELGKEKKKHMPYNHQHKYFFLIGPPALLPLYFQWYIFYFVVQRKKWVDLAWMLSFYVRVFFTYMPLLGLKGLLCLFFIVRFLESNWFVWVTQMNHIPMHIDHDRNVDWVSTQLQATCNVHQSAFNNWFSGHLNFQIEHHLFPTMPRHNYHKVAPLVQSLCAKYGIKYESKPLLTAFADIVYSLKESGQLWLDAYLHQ

Turning to `COc1cccc(N2CC(c3ccc(F)cc3)OC2=O)c1` (racemic), the Drug metabolism in the data set on Liver [1] was 0.25 to 0.65 µg/g; in [2], “Metabolite_Notdetected”; in the data set with Liver [3], 4.41 to 12.9 µg/g; in [4] it was “Metabolite_Notdetected”; in the data set on Liver [8], 0.51 to 1.21 µg/g; in the data set on Liver [9], 0.48 to 1.78 µg/g. Besides, the Drug metabolism result is “Metabolite_Notdetected” with Liver [10]; “Metabolite_Notdetected” in [11]; “Metabolite_Notdetected” in [13]; 0.83 to 2.5 µg/g with Liver [14]; “Metabolite_Notdetected” in [15]. The Stability in data set [5] came to 2.3%; in data set [7] it was 22.5%. The results for the IC50 in [6] and in data set [12] were 4.1 nM and 8.5 nM, respectively.

By IC50 is commonly meant the concentration at which inhibition is half-maximal.
